The results in this text go back to the EternaBench riboswitch data.

As usually defined, the apparent Kd is the concentration giving half-maximal binding under the conditions of the assay.

The test system of the data set is MS2 coat protein. The data set is described as follows: apparent Kd, MS2 coat protein; higher = weaker binding; RNA-MaP array; FMN 200 µM where present. In short, it runs like this:
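Designs were transcribed by stalled E. coli RNA polymerase on Illumina sequencing-chip clusters. They were titrated with SNAP-549-labelled MS2 coat protein from 0.7 or 1.5 nM, doubling to 3 µM, without and then with constant ligand. Buffer: 100 mM Tris-HCl pH 7.5, 80 mM KCl, 4 mM MgCl2, BSA, DTT, yeast tRNA, Tween-20. Green signal was normalised to red-channel RNA signal and control-cluster median Fmax. Apparent Kd is the median of filtered per-cluster binding-curve fits.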

The mark [1] stands for this setting: designed as: OFF switch for flavin mononucleotide, no ligand.
[2] abbreviates: ligand present: flavin mononucleotide, designed as: OFF switch for flavin mononucleotide.
Where [3] appears, read: designed as: ON switch for flavin mononucleotide, no ligand.
Where [4] appears, read: ligand present: flavin mononucleotide, designed as: ON switch for flavin mononucleotide.

Regarding “ACAAGAUCAGGAUAUACAUGAGGAUCACCCAUGUGUAUCAAAAGGGAACUUUCUUAAUGUAGAAGGGAUCUUGU”, the “apparent Kd” value is 14.7 nM under setting [1] and 22.3 nM under setting [2].

As to “AAACAGUACGAGAAGGGCUACAUGAGGAUCACCCAUGUAGACGGUCGUGUGGCAGGAUAUCGAACGCACCCGAAACGGUGUGUU”, the “apparent Kd” value by setting is: under setting [1], 5.07 nM; under setting [2], 7.03 nM.

In the case of “UGUAUUAUCGGAGGAUAUCGAUAUCAAACAUGAGGAUCACCCAUGUUGAGGAUCACCCAUGUCCACGAGAAGGCCGGCGUACUC”, the “apparent Kd” value by setting is: under setting [3], 25.7 nM; under setting [4], 26.4 nM.

As for “GACUUGGCUACAUGAGGAUCACCCAUGUUUGACUGGAUCGAUCAGGAUAUAGUAAUUUGCAACAAUUAGAAGGGAUAUUUACGG”, the “apparent Kd” value is, setting by setting: under setting [3], 65.9 nM; under setting [4], 56.9 nM.

Consider “UUGGACGUCGUAGCAUAUGUAGGAUAUUCCUACAUGAGGAUCACCCAUGUUGACAUGGAAGAAGGACAGAAGGACGAUGUCCAU”, for which the “apparent Kd” value came to 146 nM under setting [3] and 5.47 nM under setting [4].

As to “UCGGUGACAGGAUAUACAUGAGGAUCACCCAUGUUAAGAAGAGAAAGGGCAGGAAGAGGUAGAAGGGUCGCUGU”, the “apparent Kd” value under setting [1] was found to be 51.7 nM and the “apparent Kd” value under setting [2] stood at 69 nM.

Consider “CUUUUGUGAGGAUAUGUGGCUUCGAUCGUGAGAUCGAGGCUACAGAAGGCACAUGAGGAUCACCCAUGUUCCUU”, for which the “apparent Kd” value reads like this: under setting [1], 17.6 nM; under setting [2], 69.7 nM.

Regarding “UUGCCUCAGAACAUGAGGAUCACCCAUGUGCUGCGGGCAACGUAGGAUAUGAUGGUACGCUACCAUCAGAAGGAUGAUGGUACC”, the “apparent Kd” value reads like this: under setting [3], 5.51 nM; under setting [4], 4.99 nM.

On to “ACUUGUGAAGGAUAUACUGGCGACAUGCGCUCAACACGCGCACAUGAGGAUCACCCAUGUAGAAGGUCAAACAU”, for which the “apparent Kd” value runs as follows: under setting [1], 24.7 nM; under setting [2], 34.8 nM.

In the case of “AGGAGGUCAGGAUAUGCUGCUCGUCACUUGCGUGAUGAGUAGCAGAAGGGACAUGAGGAUCACCCAUGUAAAGA”, the “apparent Kd” value under setting [1] turned out to be 55.7 nM and the “apparent Kd” value under setting [2] was 95.7 nM.

On to “GCUGCAUAGUCAGGAUAUGCAAAGUAAUAUAUGGAAACAUAUAUUACAACAUGAGGAUCACCCAUGUAGAAGGGACUGUGCAGU”, for which the “apparent Kd” value reads like this: under setting [1], 15.9 nM; under setting [2], 14.8 nM.

For the sequence “CACCGACCCUAUGUGUUCUAGACAUGAGGAUCACCCAUGUAUAGAAGGGUCUUCGCGAAACGCAGACAGGAUAUGUACAGGAGU”, the “apparent Kd” value was determined as 6.58 nM under setting [1] and 9.89 nM under setting [2].

“GGAUCGAAUGUGAGGAUAUGCUGGUCCUUGGAUCAGCAGAAGGCACAUGAGGAUCACCCAUGUCCAAGCGGUCC”: the “apparent Kd” value by setting is: under setting [1], 212 nM; under setting [2], 559 nM.

Consider “CUGGAAUACAGACAUGAGGAUCACCCAUGUUUAAGGGAAGCACAGGAUAUGUCGACGCACCAUAGACAGAAGGGUGACUUGCUU”, for which the “apparent Kd” value is, setting by setting: under setting [3], 49.4 nM; under setting [4], 24.8 nM.

For “CGCUCUAUAUAUUUGGCAAGUAUCAGAAGGCGUUACAUGAGGAUCACCCAUGUUUUGAAUAGUAACGAGGAUAUGAUAUGAGCG”, the “apparent Kd” value under setting [1] is 22 nM and the “apparent Kd” value under setting [2] came to 24.2 nM.

Take “AUCAGGCAAGGAUAUGAUAUAGGACACAUGAGGAUCACCCAUGUCCACCGAACGAUCGUUUCAGAAGGUGCACAGU”: the “apparent Kd” value amounted to 72.8 nM under setting [1] and 41 nM under setting [2].

As to “CACUUAGGCACAUGAGGAUCACCCAUGUCCCGGGAGCCGAGACAGGAUAUGUGCCUCGAAUGUGCACAGAAGGGUCUACUAUGU”, the “apparent Kd” value reads like this: under setting [3], 165 nM; under setting [4], 229 nM.

With “UGUUGUAUUACAGGAUAUCUAGUAUUUUUAUGUAGAGAAGGGUAUUCACAUGAGGAUCACCCAUGUAUAUACGAGGAAGUUGUG”, the “apparent Kd” value is 39.7 nM under setting [3] and 43.2 nM under setting [4].

“CUUCGUUGUAAGGAUAUCCAGACUCUUCCUGUCGGAGAAGGUACAACAUGAGGAUCACCCAUGUUGCUACAUGG”: the “apparent Kd” value is, setting by setting: under setting [1], 25 nM; under setting [2], 38.7 nM.

As for “CUGCUCCGUGUAGGAUAUCCCGGCAACCAAUCGGGAGAAGGACAUGAGGAUCACCCAUGUAUGUUAUUAUCACGUGAAGCGUCC”, the “apparent Kd” value turned out to be 23.1 nM under setting [1] and 30.1 nM under setting [2].

For “AAUAACAGAGGAUAUACUGUUUUAUGUAUUUAUUAUUUUAAACAUGAGGAUCACCCAUGUAGAAGGCUGAUUGA”, the “apparent Kd” value runs as follows: under setting [1], 33.7 nM; under setting [2], 29.8 nM.

For “UAUUAUGUUCGAGGAUAUCCGCGAUGCCGACCAGGAGAAGGCGAACAUGAGGAUCACCCAUGUUAUAGAUGACCGGUUACCAAA”, the “apparent Kd” value is 23.8 nM under setting [1] and 41.2 nM under setting [2].

“GGUGGACAUGAGGAUCACCCAUGUGAGGAUAUCGGCUAUCUACUCGCUGUCGGUUGCUCGAGAAGGCACAUUGU”: the “apparent Kd” value was found to be 177 nM under setting [1] and 171 nM under setting [2].

“AUCAGCUCGUCAGGAUAUACGUCACUGCGUCAGCAGUGUGGUAGGAUCACAUGAGGAUCACCCAUGUAGAAGGGACGAGCUGAU”: the “apparent Kd” value under setting [1] was determined as 23.8 nM and the “apparent Kd” value under setting [2] is 297 nM.
